Rows were chosen to be rich in hits. Some 1% of all compounds tested hit in one or more screens of this group.
b-catenin transl = modulators of beta-catenin nuclear translocation | HeLa beta-catenin nuclear translocation, immunofluorescence imaging | nuclear translocation activity, % at 5 µM | 0.3% of 190,000 active | AID 1665;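 active = nuclear translocation activity above 50% at 5 µM, with a well cell count of 50 or more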;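 note: per-cell ratio of nuclear to cytoplasmic median beta-catenin stain intensity; plate controls were DMSO negative control for no effect and GSK-3 inhibitor IX positive control for full effect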
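Test system: human HeLa cells, endogenous beta-catenin. Times: 24 h compound exposure, 37°C. Measured by: beta-catenin immunofluorescence imaging with DAPI.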
ABCG2 block = human ABCG2 inhibition, ABCB1 as counter-screen; Q9UNQ0; IgMXP3 cells, JC-1 efflux, flow cytometry; inhibition, % at 6.6 µM; 0.1% of 190,000 active; AID 1325;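 active = inhibition above 80%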;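 note: 0% = DMSO and 100% = nicardipine control wells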
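test system = two drug-resistant human cell lines, ABCG2 and ABCB1 | amount = 3 million cells/mL final, two lines in 1:1 ratio | reagent = JC-1 transporter substrate | doses = one concentration, 6.6 µM final | incubation = 10 min at 25 °C | signal = flow cytometric JC-1 green MFI at 530 nm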
PKD1 inh = inhibitors of human PKD1 kinase; inhibition, % (concentration not given with the values); PKD1 kinase fluorescence polarization assay; 0.056% of 200,000 active; in the data active = inhibition above about 50%
Target sequence (Q15139 whole entry, looked up): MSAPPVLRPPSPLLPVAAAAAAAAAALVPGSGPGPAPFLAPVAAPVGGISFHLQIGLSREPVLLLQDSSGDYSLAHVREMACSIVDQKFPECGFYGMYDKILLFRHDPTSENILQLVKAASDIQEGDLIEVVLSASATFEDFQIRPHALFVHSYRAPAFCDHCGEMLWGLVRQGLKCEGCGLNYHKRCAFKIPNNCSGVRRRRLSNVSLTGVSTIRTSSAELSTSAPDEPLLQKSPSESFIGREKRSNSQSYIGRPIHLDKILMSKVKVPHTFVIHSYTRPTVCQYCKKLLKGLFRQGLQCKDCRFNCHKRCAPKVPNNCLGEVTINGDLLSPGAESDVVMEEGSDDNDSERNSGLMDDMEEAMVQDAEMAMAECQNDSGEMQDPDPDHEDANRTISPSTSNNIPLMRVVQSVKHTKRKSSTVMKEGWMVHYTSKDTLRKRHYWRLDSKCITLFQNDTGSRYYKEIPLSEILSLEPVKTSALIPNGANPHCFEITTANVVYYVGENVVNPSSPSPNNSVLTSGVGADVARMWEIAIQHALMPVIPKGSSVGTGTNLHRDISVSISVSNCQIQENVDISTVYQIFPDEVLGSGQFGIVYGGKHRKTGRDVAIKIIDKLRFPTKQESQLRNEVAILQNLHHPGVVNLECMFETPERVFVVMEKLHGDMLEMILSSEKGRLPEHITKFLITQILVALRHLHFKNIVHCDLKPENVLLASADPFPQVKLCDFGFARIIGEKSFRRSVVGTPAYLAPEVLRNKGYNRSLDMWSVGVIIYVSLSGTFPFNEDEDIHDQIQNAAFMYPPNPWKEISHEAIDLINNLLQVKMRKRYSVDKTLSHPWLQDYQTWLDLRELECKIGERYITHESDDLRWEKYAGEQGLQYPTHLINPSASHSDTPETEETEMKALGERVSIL
ABCB1 block = blocks JC-1 efflux by human ABCB1 transporter. CCRF-Adr cells, flow cytometry. 0.067% of 190,000 active. P08183. inhibition, % at 6.6 µM; in the data active = inhibition above about 40%;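 note: 0% = vehicle and 100% = reference inhibitor; higher value means more JC-1 retained so stronger ABCB1 efflux block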
MT stabilize HCS = microtubule stabilizers in HeLa cells | HeLa tubulin immunostaining HCS, 24 h; share of cells brighter than vehicle mean+2SD | 0.83% of 200,000 active | % tubulin-high responders, % at 10 µM;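 active = plate Z-score above 3 for both tubulin-high and condensed-nucleus cell shares, with cell loss under 80%, at 10 µM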;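 note: anti alpha tubulin signal scored within the nucleus-defined area of each cell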
Starred values were filed as active, the others as inactive; / = no result shown.

SMILES | b-catenin transl | ABCG2 block | PKD1 inh | ABCB1 block | MT stabilize HCS
O=C(NCc1cccnc1)/C(=C/c1ccc(-c2ccc(Cl)cc2)o1)S(=O)(=O)c1ccccc1 | / | 13 | 0 | 4 | 63
COc1ccc(-c2cc(C(F)(F)F)c(C#N)c(SCC(=O)O)n2)cc1OC | -1 | / | / | / | /
C=CCN1C(=O)/C(=C2/Sc3ccc(OC)cc3N2C)SC1=Nc1cccc(O)c1 | 0 | 16 | -2 | 0 | 1
COc1ccccc1-c1nn2c(-c3ccc(C(C)(C)C)cc3)nnc2s1 | -6 | / | / | / | /
O=C(Nc1ccccc1Br)C1CC(=O)N(c2ccc3c4c(cccc24)CC3)C1 (configuration not stated) | 4 | -4 | -13 | 0 | 38*
CC(=O)c1c(C)[nH]c(C(=O)CSc2nnc(-c3ccc(Cl)cc3)n2CC2CCCO2)c1C (configuration not stated) | / | 5 | -1 | 1 | 2
CCCc1nc2c(sc3nc4c(cc32)COC(C)(C)C4)c(=O)n1Cc1ccco1 | / | 0 | -9 | 1 | 1
O=C(NCc1cccc(C(F)(F)F)c1)C1CC(c2c(Cl)cccc2Cl)=NO1 (configuration not stated) | 44 | 3 | -1 | 1 | 37*
COc1ccc(CCN2C(=O)CC(C(C)c3ccccc3)C2=O)cc1OC (configuration not stated) | 0 | 2 | -2 | 1 | 4
CCOC(=O)C(C)Oc1cccc2c(=O)n(CC(=O)NCCc3ccccc3)ccc12 (configuration not stated) | 1 | / | / | / | /
C/C=C/COC(=O)c1[nH]c2c(c1C)C(=O)CC(c1ccco1)C2 (configuration not stated) | 154* | -2 | 8 | -2 | 9
C=CCn1c(SCc2nc3ccccc3c(=O)[nH]2)nc2ccccc2c1=O | 3 | 17 | -1 | 11 | 3
O=C(CSc1nnc(COc2ccc(Cl)cc2)o1)N1CCOCC1 | 0 | -1 | -4 | -1 | 4
CCOC(=O)c1sc2nc(C)nc(SCC(=O)NC3CCS(=O)(=O)C3)c2c1C (configuration not stated) | -1 | 22 | -12 | 0 | 3
CNC(=O)c1nnsc1S(=O)(=O)c1ccc(Cl)cc1 | -1 | 0 | -7 | 0 | 3
CC1=CC(C)(C)N(S(=O)(=O)c2ccc(F)cc2)c2ccc(C)cc21 | 33 | 0 | 7 | 0 | 24*
CCCCC(=O)Nc1ccc(C(=O)Nc2ccc(S(=O)(=O)Nc3ccc(C)cc3)cc2)cc1 | 1 | -2 | -1 | 0 | 5
Cc1ccc(C(=O)COC(=O)c2cccc(NC(=O)c3ccc([N+](=O)[O-])cc3[N+](=O)[O-])c2)cc1 | / | -1 | -6 | 0 | 34*
COc1ccc(NS(=O)(=O)c2cc(N/C(=N\S(=O)(=O)c3ccccc3)c3ccc(F)cc3)ccc2Cl)cc1 | / | -1 | -7 | -1 | 12*
COc1cc2c(cc1OC)CN(C(=O)c1cc3ccccc3oc1=O)CC2 | 1 | 2 | -3 | 1 | 19*
COc1ccc(CNc2ccc(C)c(C)c2)cc1 | 0 | 1 | 1 | 1 | 2
COc1ccc(/C=C2\CCCC3C2=NC(=S)NC3c2ccc(OC)cc2)cc1 (configuration not stated) | 56* | -3 | -10 | -2 | 9
Cc1cc(C)cc(Nc2c3c(nc4ncnn24)CCC3)c1 | 0 | 3 | 4 | 1 | 12*
C=CCn1c(SCc2c(C)noc2C)nc2ccccc2c1=O | / | 4 | 2 | 2 | 27*
Clc1ccccc1-c1nnc(CNC2CC2)o1 | -2 | 0 | -1 | 0 | 4
SMILES | b-catenin transl | ABCG2 block | PKD1 inh | ABCB1 block | MT stabilize HCS
CC1=C([N+](=O)[O-])C(c2cccc(Br)c2)C2=C(N1)c1ccccc1C2=O (configuration not stated) | 17 | 2 | -2 | 1 | 11*
COc1ccccc1NC(=O)N(Cc1cc2cc(OC)c(OC)cc2[nH]c1=O)CC1CCCO1 (configuration not stated) | -8 | 1 | -6 | 0 | 1
CCOc1c(Br)cc(CNc2ccc3c(c2)OCCO3)cc1OC | 132* | 7 | 0 | 3 | 12
COc1ccc(/C=N/NC(=O)c2ccc(N)cc2)cc1Cn1cc([N+](=O)[O-])cn1 | 0 | -2 | -10 | -1 | 12*
CC1C/C(=C/c2ccncc2)C(=O)/C(=C/c2ccncc2)C1 (configuration not stated) | / | 11 | 7 | 1 | 37*
CCOC(=O)c1c(C)c(C(=O)Nc2ccc3c(c2)OCCO3)c(C)n1C | 1 | 12 | -4 | 1 | 4
Cc1ccc(C(=O)Nc2cccc(C(F)(F)F)c2)cc1NC(=O)c1csc(-c2ccncc2)n1 | 70* | / | / | / | /
Clc1ccc(Cn2ncc3c(NCc4ccccc4)ncnc32)c(Cl)c1 | 10 | 1 | 4 | 0 | 17*
CCCCNC(=O)COC(=O)CNC(=O)c1cc(Cl)cc([N+](=O)[O-])c1 | 3 | 1 | -5 | 0 | 4
CN1CCc2c(c3c(n2C)CCN(C)[C@H]3c2ccccc2F)[C@@H]1c1ccccc1F | -1 | 0 | -5 | 0 | 2
COc1ccc(CC(=O)Nc2ccccc2N2CCCCC2)cc1OC | 0 | / | / | / | /
CCOC(=O)C(C)Sc1nc2c(cnn2-c2ccc(C)cc2)c(=O)[nH]1 (configuration not stated) | 1 | 20 | 6 | 2 | 43*
Brc1cc2c(cc1/C=N/Nc1nc(N3CCOCC3)nc(N3CCOCC3)n1)OCO2 | -2 | 0 | 2 | 0 | 2
O=C(/C=C/c1ccccc1[N+](=O)[O-])c1ccccc1Br | 0 | 50 | 2 | 2 | 29*
Cc1ccccc1C=Nc1ccccc1C(N)=O | 28 | -1 | 4 | 0 | 22*
NC(N)=NS(=O)(=O)c1ccc(N/C=C\C(=O)c2ccncc2)cc1 | -1 | 1 | -10 | 0 | 3
COc1ccc(C(=O)Oc2cc(/C=N/NC(N)=S)ccc2OC)cc1 | -2 | 6 | -2 | 2 | 4
CC1(C)Cc2c(sc3ncnc(NNC(=S)NCc4ccccc4)c23)CO1 | 0 | -1 | -4 | 0 | 29*
COc1ccc(-c2oc(NC(=O)CCl)c(C#N)c2-c2ccc(OC)cc2)cc1 | / | 0 | -3 | 0 | 2
Nc1nc(N2CCOCC2)cc(=O)[nH]1 | 0 | 3 | -2 | 1 | 2
Cc1ccc(Cn2ccc(NC(=O)CCSc3nc(-c4ccco4)cc(C(F)(F)F)n3)n2)cc1 | 1 | 27 | -6 | 2 | 36*
Cc1nc2c(sc3nc4c(cc32)COC(C)(C)C4)c(=O)n1CC(=O)NCc1ccco1 | / | 2 | 3 | 1 | 28*
Cc1ccc(N(C)S(=O)(=O)c2cccc(C(=O)Oc3ccc4c(C)cc(=O)oc4c3)c2)cc1 | 0 | 2 | -1 | 0 | 2
Cc1ccc(C2=NNC(C(O)C(O)C(O)C(O)CO)S2)cc1 (configuration not stated) | -2 | 0 | -11 | 0 | 42*
CCOCCCNC(=S)Nc1ccc(S(N)(=O)=O)cc1 | / | 0 | -11 | 0 | 1
CO/N=C\CC(=O)Nc1ccc(Cl)cc1Cl | 1 | 4 | 6 | 0 | 10*
CCN(CC)S(=O)(=O)c1ccc2[nH]cc(C(=O)NCCN3CCCCCC3)c(=O)c2c1 | -1 | -1 | -5 | 0 | 4
NC(=O)CNC(=O)[C@@H]1CC2(CC(c3ccc(Cl)cc3)=NO2)CN1C(=O)c1ccccc1 (some centres not stated) | -3 | 1 | -2 | 0 | 4
O=C(N/N=C/c1ccc(F)cc1)c1sccc1OCc1ccc(F)cc1 | 87* | 9 | -12 | 2 | 34*
CC1=C(C(=O)c2ccccc2)C(c2ccc(OC(F)F)cc2)NC(=S)N1 (configuration not stated) | 4 | -2 | -6 | -2 | 22*
